NTR1 ag: activates human neurotensin receptor 1. AID 493036. 330,000 compounds, 0.17% hits. NTR1-U2OS beta-arrestin-GFP spot imaging, agonist mode. activation, % at 20 µM. P30989;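 active = activation at or above 40% of the spot to cytoplasm intensity ratio, with at least 20 cells analyzed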;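 also: 0% = DMSO without peptide and 100% = 100 nM NTR1 peptide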
HTR2A ag: agonists of mouse serotonin 5-HT2A receptor (HTR2A); AID 624169; 360,000 compounds, 0.66% hits; activation, % at 7.6 µM; P35363; CHO-K1 mHTR2A beta-arrestin complementation, luminescence; percent of 30 µM serotonin response;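 active = activation above a run cutoff, the mean activation of all tested compounds plus 3 SD, cut at about 14% in these data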;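 also: 0% = plate median of compound wells and 100% = 30 µM serotonin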
Hep lipid drop: modulators of hepatic lipid droplet formation; 240,000 compounds, 0.4% hits; AML12 mouse hepatocytes, oleate lipid droplets, BODIPY imaging; inhibition, % at 6.5 µM; AID 1656;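 active = lipid droplet intensity inhibited by at least 50%, with more than 500 cells counted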
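Technique: fluorescence imaging, 20x objective, two fields per well / Assay system: AML12 hepatocytes (mouse) / Measure: % inhibition of lipid droplet signal / Doses: 6.5 µM single-point dosing / Incubation: overnight exposure / Reagent: 100 µM oleic acid challenge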
MC4R barr agon: agonists of human melanocortin 4 receptor (MC4R) beta-arrestin; P32245; U2OS MC4R beta-arrestin complementation, luminescence; percent of melanotan II response, DMSO zero; activation, % at 8.9 µM; 360,000 compounds, 0.98% hits; AID 540308;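 active = activation above a per-plate cutoff, the mean activation of sample wells on that plate plus 3 SD, cut at about 8% in these data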
Target sequence (P32245 whole entry, looked up): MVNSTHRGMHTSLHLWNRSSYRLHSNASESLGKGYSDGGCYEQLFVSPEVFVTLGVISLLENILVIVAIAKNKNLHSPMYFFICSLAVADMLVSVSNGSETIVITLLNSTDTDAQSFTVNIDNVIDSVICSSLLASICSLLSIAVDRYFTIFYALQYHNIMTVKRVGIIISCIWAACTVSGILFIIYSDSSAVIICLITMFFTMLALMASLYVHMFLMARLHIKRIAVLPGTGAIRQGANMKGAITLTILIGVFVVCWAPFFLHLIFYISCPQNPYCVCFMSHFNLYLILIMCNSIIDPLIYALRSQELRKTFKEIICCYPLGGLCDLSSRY
PREPL inh: human PREPL enzyme inhibition. inhibition, % at 5.96 µM. 320,000 compounds, 0.68% hits. recombinant PREPL, fluorescence polarization activity-based probe. AID 2751. Q4J6C6; in the data active = inhibition above about 43%;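 also: 0% = enzyme with DMSO and 100% = wells lacking enzyme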
MC4R antag cAMP: antagonists of human melanocortin 4 receptor (MC4R); P32245; MC4R-expressing cells, MTII-stimulated cAMP, LANCE TR-FRET; inhibition, % at 6.5 µM; 360,000 compounds, 0.48% hits; AID 540295;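 active = inhibition above its plate's cutoff, the mean of tested wells on that plate plus 3 SD, cut at about 29% in these data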;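 also: 0% = Melanotan II alone and 100% = Melanotan II plus saturating MCL0020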
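Material: human MC4R-expressing U2OS cells. Probe or stimulus: Melanotan II challenge. Dosing: 6.5 µM single dose. Times: 30-min compound, 1-h challenge, 1-h detection, room temperature. Technique: TR-FRET with Eu-cAMP and labeled anti-cAMP, 671 nm. Replication: singlicate.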
U2OS cAMP counter: U2OS forskolin cAMP inhibition counter-screen; shares compounds with MC4R antag cAMP; parental U2OS, LANCE TR-FRET; inhibition, % at 6.5 µM; 1,600 compounds, 26% hits; AID 602193;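 active = mean inhibition over triplicates above the low-control well mean plus 3 SD, set per campaign, cut at about 13% in these data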;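 also: signal is single emission at 671 nm which falls as cellular cAMP rises; 0% = forskolin-stimulated wells and 100% = buffer without forskolin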
MC4R antag conf: human MC4R cAMP antagonism confirmation; shares compounds with MC4R antag cAMP; 1,600 compounds, 27% hits; inhibition, % at 6.5 µM; MC4R-expressing cells, MTII-stimulated cAMP, TR-FRET; in the data active = inhibition above about 29%;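 also: 0% = agonist stimulated wells alone and 100% = agonist stimulated wells plus saturating reference antagonist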
Starred values were filed as active, the others as inactive; ? = inconclusive; / = no result shown. Most compounds without a hit are left out; they make up all but 2.7% or so of the library.

SMILES	NTR1 ag	HTR2A ag	Hep lipid drop	MC4R barr agon	PREPL inh	MC4R antag cAMP	U2OS cAMP counter	MC4R antag conf
COc1cccc(/C=C2\SC(=S)N(CCC(=O)Nc3ccc(O)cc3)C2=O)c1	1.3	-5.4	7.5	3.1	28.7	8.3	/	/
Cc1ccc(Cn2c(SCC(=O)N3CC(=O)Nc4ccccc43)nc3ccccc3c2=O)cc1	3.8	-0.7	-11.0	-0.5	-9.8	29.2*	-0.6	-4.7
O=S(=O)(NCc1ccco1)c1cnc(Cl)c(Br)c1	16.0	8.1	-0.5	-1.6	-19.8	41.9*	30.5*	66.7*
CCN(c1ccccc1)P(=O)(Nc1ccccc1)Nc1ccccc1	2.6	0.3	-3.7	-3.3	3.8	1.5	/	/
Cc1nc2c(sc3nc(N4CCOCC4)c4c(c32)CC(C)(C)OC4)c(-c2ccccc2)c1C(=O)O	4.8	4.7	3.4	-0.2	5.2	40.4*	11.9	20.3
CN(C)S(=O)(=O)c1cccc(NC(=O)CN2C(=O)NC3(CCc4ccccc4C3)C2=O)c1 (configuration not stated)	-0.2	-4.1	24.2	-2.1	3.2	18.3	/	/
COc1ccc(CNC(=O)[C@H](Cc2c[nH]c3ccccc23)NC(=O)[C@@H]2Cc3ccccc3CN2)cc1	1.2	-2.0	/	-0.6	5.7	30.9*	-2.5	11.5
COc1ccc(N2CCN(C(=O)c3ccc(COc4ccc5c(C)cc(=O)oc5c4)cc3)CC2)cc1	-1.1	-3.0	-3.4	-2.5	9.7	31.1*	-4.6	-5.2
O=C(NCc1ccncc1)c1cc(C(=O)C2CC2)c[nH]1	-0.1	-2.9	-1.0	-2.4	23.2	0.7	/	/
COC(=O)CCc1sc(NC2CCCCC2)nc1-c1ccc(OC)cc1	3.7	-0.1	8.1	-2.6	0.0	10.6	/	/
O=c1[nH]c(Cc2ccccn2)nc2scc(-c3ccc(Cl)cc3)c12	1.4	1.8	-3.3	0.1	-23.5	-5.7	/	/
COc1ccc([C@H]2C[C@H](n3cc(COC(=O)c4ccccc4)nn3)[C@@H](O)CN2Cc2cccs2)cc1	/	1.0	/	6.4	/	11.3	/	/
CC1=CC(=O)C(C(C)C)=C/C1=N/OC(=O)c1cccc([N+](=O)[O-])c1	1.5	-3.9	-4.5	-2.5	16.5	4.1	/	/
O=C(N/N=C/c1ccccc1[N+](=O)[O-])c1cnccn1	0.8	7.5	-10.9	-0.8	4.0	7.9	/	/
C/C(=N/OC(=O)C1CC1c1ccccc1)c1ccccc1 (configuration not stated)	-1.1	-0.2	11.7	2.6	-3.1	18.6	/	/
O=C(NC(Cc1c[nH]c2ccccc12)C(=O)N/N=C/c1ccc(Cl)cc1)c1cccs1 (configuration not stated)	10.3	-6.0	/	0.5	16.6	30.1*	2.2	7.1
Cc1c(C(=O)Nc2ccccn2)oc2ccccc12	0.5	3.5	-38.7	-0.2	-2.9	-6.0	/	/
O=C(CNC(=O)c1ccc(Cl)cc1Cl)OCn1nnc2ccccc2c1=O	-0.2	2.7	/	-1.7	3.1	31.8*	17.1*	20.9
COC(=O)c1cc2c(ccn2-c2ccc(F)cc2)n1CC(=O)OC(C)C	1.5	-6.6	-16.4	0.3	13.3	31.4*	3.6	2.1
NC(=O)c1ccc(NCC2COc3ccccc3O2)c([N+](=O)[O-])c1 (configuration not stated)	1.7	0.2	7.6	-0.8	11.9	36.1*	-1.7	-3.1
Cc1ccc(S(=O)(=O)N(Cc2cccc(F)c2)C(=O)N2CCN(C)CC2)cc1	1.2	12.2	/	-1.4	6.2	11.7	/	/
CC(C)(C)c1ccc2c(c1)OC(C(=O)N/N=C\c1ccc(-c3cccc(C(=O)O)c3)o1)CO2 (configuration not stated)	3.3	-0.8	14.2	-0.2	28.1	29.2*	-4.4	-10.7
O=C(CSc1nc(C(F)(F)F)cc(=O)[nH]1)NCc1ccc2c(c1)OCO2	-1.1	0.0	/	-4.0	4.9	-1.2	/	/
Cc1cc2ncc(-c3cccs3)nc2cc1C	3.8	-1.4	11.9	0.7	/	0.2	/	/
COC(=O)CSc1nc2ccccn2c(=O)c1C=O	2.7	-0.8	6.8	-0.3	-5.0	31.4*	-0.2	-9.5
SMILES	NTR1 ag	HTR2A ag	Hep lipid drop	MC4R barr agon	PREPL inh	MC4R antag cAMP	U2OS cAMP counter	MC4R antag conf
Cc1ccccc1Cn1c(=O)n(CC2CCC(C(=O)NCCc3ccccc3)CC2)c(=O)c2ccccc21 (configuration not stated)	/	1.8	14.9	-0.2	1.3	3.7	/	/
Cc1cc(C)c(/C=N/n2c(C)cc(C)c(C#N)c2=O)c(C)c1	2.0	4.8	2.0	-0.5	-0.1	29.3*	-0.8	-8.3
Cc1cc(C)c(S(=O)(=O)c2ccccc2C(C)C)c(=O)[nH]1	/	0.1	-14.2	0.9	/	11.6	/	/
O=C(CCc1ccccc1)n1nc(-c2ccccc2)nc1NCc1ccco1	4.7	-1.9	5.9	0.0	7.3	32.7*	-2.0	4.9
CCOC(=O)C(=CNc1ccccc1C)C(=O)OCC	1.7	5.2	3.7	2.5	1.0	6.6	/	/
Cc1cc(C)c(NC(=O)c2cccc(NC(=O)c3ccco3)c2)c(C)c1	0.4	-2.6	-4.6	-0.7	-0.2	29.9*	-1.6	-18.1
C#CCOCCOCCOCCNc1nc(N2CCOCC2)nc(N2CCN(C(=O)[C@H](Cc3cc4ccccc4[nH]3)n3cc([C@@H](N)C(C)CC)nn3)CC2)n1 (some centres not stated)	-3.1	3.2	-1.6	-1.2	23.8	-3.4	/	/
O=C(NCCOc1ccccc1Cl)c1ncn[nH]1	-1.5	1.6	-16.0	-0.4	2.0	30.1*	-1.9	-9.1
COc1ccc(NC(=O)c2cc(-c3ccc(F)cc3OC)n[nH]2)c(OC)c1	/	-0.8	/	1.4	/	30.0*	3.8	3.9
CS(=O)(=O)c1nc(-c2ccc(Br)cc2)cc(-c2ccccc2)c1C#N	14.6	-2.2	14.4	4.2	1.7	43.1*	24.6*	65.0*
O=C(OCc1ccccc1)N1CCC2CC1c1c(Cl)cccc12 (configuration not stated)	/	1.2	/	2.6	/	29.5*	-1.6	-9.9
COc1ccc(NC(=O)C(=O)c2cn(CC(=O)N3CCCC3)c3ccccc23)cc1	3.7	4.0	?	-3.4	1.2	-22.7	/	/
O=C(c1cccc([N+](=O)[O-])c1)c1ccc2c(c1)OCCOCCOCCOCCO2	-0.4	5.6	2.5	0.6	12.5	35.3*	1.1	-0.3
Cc1ccc2nc3c(cc(C(=O)NCCN4CCOCC4)c(=N)n3CCCN3CCOCC3)c(=O)n2c1	0.1	-0.1	-1.1	-1.2	17.4	-11.4	/	/
O=C(CCCc1nc2ccccc2s1)NCc1cccnc1	-0.7	-1.9	-15.3	-0.8	-3.4	28.9*	-0.1	0.1
